Reference: ChEMBL document CHEMBL3352073, “Synthesis of cyclic 1,9-acetal derivatives of forskolin and their bioactivity evaluation” (Eur J Med Chem, 2014)
In brackets after ≈: the same amount, converted by molar mass.

Legend:
WRL68 = assay: Anticancer activity against human WRL68 cells after 24 hrs by MTT assay; format: functional, cell-based; details: WRL68, 24 h
Outline: (§1)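 Cells were seeded at 1 × 10^6 to 1 × 10^5 cells/well in FBS-rich medium with antibiotics, and compounds were added after 24 h. MTT (5 mg/ml stock in PBS pH 7.4) was then added, with 4 h in the dark in an incubator. Dye was removed (except for suspension K562), formazan was dissolved in DMSO with 10 min shaking, and A570 was read. Percent cytotoxicity was calculated relative to untreated control absorbance.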

K562 = assay: Anticancer activity against human K562 cells after 24 hrs by MTT assay; format: functional, cell-based; details: K562, 24 h; outline: as §1
[1] = Anticancer activity against human MDA-MB cells after 24 hrs by MTT assay; format: functional, cell-based
HEK293 = assay: Cytotoxic activity against HEK293 cells after 24 hrs by MTT assay; format: cell-based; details: Homo sapiens, HEK293, 24 h; outline: as §1
[2] = Anticancer activity against human SH-SY5Y cells after 24 hrs by MTT assay; format: functional, cell-based
A498 = assay: Anticancer activity against human A498 cells after 24 hrs by MTT assay; format: functional, cell-based; details: A498, 24 h; outline: as §1
MCF7 = assay: Anticancer activity against human MCF7 cells after 24 hrs by MTT assay; format: functional, cell-based; details: MCF7, 24 h; outline: as §1
NRK = assay: Cytotoxicty against rat NRK cells after 24 hrs by MTT assay; format: cell-based; outline: as §1
[3] = Inhibition of rat intestinal alpha-glucosidase using p-nitrophenyl-alpha-D-glucopyranoside substrate by spectrophotometry
Outline: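 Crude enzyme was the centrifuged supernatant of sonicated rat intestinal acetone powder in normal saline (100:1 w/v). Samples from 5 mg/mL DMSO stocks were preincubated with enzyme for 5 min in 100 mM phosphate buffer pH 6.8. Then 5 mM p-nitrophenyl-α-D-glucopyranoside solution was added, and p-nitrophenol was read at 405 nm after 5 min. Substrate-free blanks and a DMSO control were included, in triplicate. IC50 was obtained by regression on mean inhibition.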

HeLa = assay: Anticancer activity against human HeLa cells after 24 hrs by MTT assay; format: functional, cell-based; outline: as §1
[4] = Induction of hemolysis in human erythrocytes assessed as mean erythrocyte fragility by measuring level of hemolysis at 50% PBS at 100 ug/mL by spectrophotomtery based erythrocyte osmotic fragility assay; format: cell-based
Outline: (§2)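 Heparinised human blood was incubated with compound at 37 °C for 60 min, then transferred to hypotonic PBS (0.1–0.85 %). After 30 min equilibration and centrifugation, supernatant A540 was read. Percent lysis is relative to a 100% haemolysis standard, and fragility curves give MEF50 as the haemolysis level at 50% PBS. DMSO 0.5% served as vehicle control.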

[5] = Induction of hemolysis in human erythrocytes assessed as mean erythrocyte fragility by measuring level of hemolysis at 50% PBS at 50 ug/mL by spectrophotomtery based erythrocyte osmotic fragility assay; format: cell-based; outline: as §2

Row | SMILES | IC50 (WRL68) [µg/mL] | IC50 (K562) [µg/mL] | IC50 [1] [µg/mL] | IC50 (HEK293) [µg/mL] | IC50 [2] [µg/mL] | IC50 (A498) [µg/mL] | IC50 (MCF7) [µg/mL] | IC50 (NRK) [µg/mL] | IC50 [3] [µg/mL] | IC50 (HeLa) [µg/mL] | Activity [4] | Activity [5]
1 | CC(=O)O[C@H]1C(=O)[C@@]2(C)[C@H]([C@H](OC(=O)c3ccccc3)[C@]3(O)C[C@H](OC(=O)[C@H](O)[C@@H](NC(=O)c4ccccc4)c4ccccc4)C(C)=C1C3(C)C)[C@]1(OC(C)=O)CO[C@@H]1C[C@@H]2O [PACLITAXEL] | 0.004 (≈ 0.00468 µM) | 0.018 (≈ 0.0211 µM) | 0.026 (≈ 0.0304 µM) | 0.008 (≈ 0.00937 µM) | 7.3 (≈ 8.55 µM) | 7.53 (≈ 8.82 µM) |  |  |  |  |  | 
2 | C=C[C@@]1(C)CC(=O)[C@@]23O[C@@H](c4ccccc4)O[C@H]4CCC(C)(C)[C@H]([C@H](O)[C@H](OC(C)=O)[C@@]2(C)O1)[C@]43C | > 100 | > 100 | > 100 | > 100 | > 100 | > 100 | > 100 | > 100 | 2.81 (≈ 5.64 µM) | > 100 |  | 
3 | COc1cc(/C=C/C(=O)CC(=O)/C=C/c2ccc(O)c(OC)c2)ccc1O [CURCUMIN] |  |  |  |  |  |  |  |  |  |  | 0.53 | 
4 | C=C[C@@]1(C)CC(=O)[C@@]23O[C@@H](c4ccccc4)O[C@H]4CCC(C)(C)[C@H]([C@H](OC(C)=O)[C@H](O)[C@@]2(C)O1)[C@]43C | 16.6 (≈ 33.3 µM) | 1.26 (≈ 2.53 µM) | 1.28 (≈ 2.57 µM) | 14.3 (≈ 28.7 µM) | 16.6 (≈ 33.3 µM) | 16.7 (≈ 33.5 µM) | 1.15 (≈ 2.31 µM) | 20.1 (≈ 40.4 µM) | 4.14 (≈ 8.3 µM) | 9.22 (≈ 18.5 µM) | 0.57 | 0.53
5 | C=C[C@@]1(C)CC(=O)[C@@]23O[C@@H](c4ccc([N+](=O)[O-])cc4)O[C@H]4CCC(C)(C)[C@H]([C@H](O)[C@H](OC(C)=O)[C@@]2(C)O1)[C@]43C | > 100 | > 100 | > 100 | > 100 | > 100 | > 100 | > 100 | > 100 | 0.76 (≈ 1.4 µM) | > 100 |  | 
6 | C=C[C@@]1(C)CC(=O)[C@@]23O[C@@H](c4ccco4)O[C@H]4CCC(C)(C)[C@H]([C@H](O)[C@H](OC(C)=O)[C@@]2(C)O1)[C@]43C | > 100 | > 100 | > 100 | > 100 | > 100 | > 100 | > 100 | > 100 | 4.96 (≈ 10.2 µM) | > 100 |  | 
7 | C[C@H]1O[C@H](O[C@H]2[C@H](O)[C@@H](O)[C@@H](O[C@H]3[C@H](O)[C@@H](O)C(O)O[C@@H]3CO)O[C@@H]2CO)[C@H](O)[C@@H](O)[C@@H]1N[C@H]1C=C(CO)[C@@H](O)[C@H](O)[C@H]1O (stereo partly specified) [ACARBOSE] |  |  |  |  |  |  |  |  | 0.45 (≈ 0.697 µM) |  |  | 
8 | C=C[C@@]1(C)CC(=O)[C@@]23O[C@@H](c4cccs4)O[C@H]4CCC(C)(C)[C@H]([C@H](O)[C@H](OC(C)=O)[C@@]2(C)O1)[C@]43C | > 100 | > 100 | > 100 | 40.1 (≈ 79.6 µM) | > 100 | > 100 | > 100 | > 100 | > 100 | 42 (≈ 83.2 µM) |  | 
9 | C=C[C@@]1(C)CC(=O)[C@@]23O[C@@H](C)O[C@H]4CCC(C)(C)[C@H]([C@H](O)[C@H](OC(C)=O)[C@@]2(C)O1)[C@]43C | > 100 | > 100 | > 100 | > 100 | > 100 | > 100 | > 100 | > 100 | 5.87 (≈ 13.4 µM) | > 100 |  | 
10 | C=C[C@@]1(C)CC(=O)[C@@]23O[C@@H](/C=C/c4ccccc4)O[C@H]4CCC(C)(C)[C@H]([C@H](O)[C@H](OC(C)=O)[C@@]2(C)O1)[C@]43C | > 100 | > 100 | > 100 | 38.5 (≈ 73.5 µM) | > 100 | > 100 | > 100 | > 100 | 0.74 (≈ 1.41 µM) | > 100 |  | 
11 | C=C[C@@]1(C)CC(=O)[C@@]23O[C@@H](c4ccc(Br)cc4)O[C@H]4CCC(C)(C)[C@H]([C@H](O)[C@H](OC(C)=O)[C@@]2(C)O1)[C@]43C | > 100 | > 100 | > 100 | > 100 | > 100 | > 100 | > 100 | > 100 | > 100 | 46.2 (≈ 79.9 µM) |  | 
12 | COc1cc([C@@H]2c3cc4c(cc3[C@H](O)[C@H]3COC(=O)[C@H]23)OCO4)cc(OC)c1OC [PODOFILOX] |  | 0.013 (≈ 0.0314 µM) | 0.017 (≈ 0.041 µM) | 0.12 (≈ 0.29 µM) | 1.05 (≈ 2.53 µM) | 0.034 (≈ 0.082 µM) |  |  |  | 3.14 (≈ 7.58 µM) | 0.69 | 
13 | C=C[C@@]1(C)CC(=O)[C@@]23O[C@@H](c4ccccc4)O[C@H]4CCC(C)(C)[C@H]([C@H](O)[C@H](O)[C@@]2(C)O1)[C@]43C | 9.79 (≈ 21.4 µM) | 1.26 (≈ 2.77 µM) | 20.8 (≈ 45.4 µM) | 1.17 (≈ 2.56 µM) | 21.6 (≈ 47.2 µM) | 20.4 (≈ 44.8 µM) | > 100 | 23.7 (≈ 51.9 µM) | > 100 | 3.89 (≈ 8.52 µM) | 0.69 | 0.67
14 | C=C[C@@]1(C)CC(=O)[C@@]23O[C@@H](C)O[C@H]4CCC(C)(C)[C@H]([C@H](O)[C@H](O)[C@@]2(C)O1)[C@]43C | 29.7 (≈ 75.4 µM) | 25.4 (≈ 64.3 µM) | 24.5 (≈ 62.1 µM) | 24.8 (≈ 63 µM) | 34.7 (≈ 87.9 µM) | 40.6 (≈ 103 µM) | 45.7 (≈ 116 µM) | 48 (≈ 122 µM) | 4.23 (≈ 10.7 µM) | 0.95 (≈ 2.41 µM) | 0.69 | 0.85
15 | C=C[C@@]1(C)CC(=O)[C@@]23O[C@@H](C)O[C@H]4CCC(C)(C)[C@H]([C@H](OC(C)=O)[C@H](O)[C@@]2(C)O1)[C@]43C | > 100 | > 100 | > 100 | > 100 | > 100 | 41.6 (≈ 95.3 µM) | 39.2 (≈ 89.9 µM) | > 100 | 6.4 (≈ 14.7 µM) | 17.4 (≈ 39.9 µM) |  | 
